Source: ChEMBL document CHEMBL1268917, “Synthesis and biological evaluation of radio-iodinated benzimidazoles as SPECT imaging agents for NR2B subtype of NMDA receptor” (Bioorg Med Chem, 2010)

Experiments:
[1] = biological target: Glutamate receptor ionotropic, NMDA 2B (Rattus norvegicus) (UniProt Q00960); experiment: Binding affinity to NR2B receptor in rat cerebral cortex at 0.09 to 0.14 nM after 30 mins by autoradiography in presence of prazosin relative to control; assay type: tissue-based; conditions: tested as the 125I-labelled form
Glutamate receptor ionotropic, NMDA 2B (Rattus norvegicus), sequence (Q00960 27-1482 limits assumed): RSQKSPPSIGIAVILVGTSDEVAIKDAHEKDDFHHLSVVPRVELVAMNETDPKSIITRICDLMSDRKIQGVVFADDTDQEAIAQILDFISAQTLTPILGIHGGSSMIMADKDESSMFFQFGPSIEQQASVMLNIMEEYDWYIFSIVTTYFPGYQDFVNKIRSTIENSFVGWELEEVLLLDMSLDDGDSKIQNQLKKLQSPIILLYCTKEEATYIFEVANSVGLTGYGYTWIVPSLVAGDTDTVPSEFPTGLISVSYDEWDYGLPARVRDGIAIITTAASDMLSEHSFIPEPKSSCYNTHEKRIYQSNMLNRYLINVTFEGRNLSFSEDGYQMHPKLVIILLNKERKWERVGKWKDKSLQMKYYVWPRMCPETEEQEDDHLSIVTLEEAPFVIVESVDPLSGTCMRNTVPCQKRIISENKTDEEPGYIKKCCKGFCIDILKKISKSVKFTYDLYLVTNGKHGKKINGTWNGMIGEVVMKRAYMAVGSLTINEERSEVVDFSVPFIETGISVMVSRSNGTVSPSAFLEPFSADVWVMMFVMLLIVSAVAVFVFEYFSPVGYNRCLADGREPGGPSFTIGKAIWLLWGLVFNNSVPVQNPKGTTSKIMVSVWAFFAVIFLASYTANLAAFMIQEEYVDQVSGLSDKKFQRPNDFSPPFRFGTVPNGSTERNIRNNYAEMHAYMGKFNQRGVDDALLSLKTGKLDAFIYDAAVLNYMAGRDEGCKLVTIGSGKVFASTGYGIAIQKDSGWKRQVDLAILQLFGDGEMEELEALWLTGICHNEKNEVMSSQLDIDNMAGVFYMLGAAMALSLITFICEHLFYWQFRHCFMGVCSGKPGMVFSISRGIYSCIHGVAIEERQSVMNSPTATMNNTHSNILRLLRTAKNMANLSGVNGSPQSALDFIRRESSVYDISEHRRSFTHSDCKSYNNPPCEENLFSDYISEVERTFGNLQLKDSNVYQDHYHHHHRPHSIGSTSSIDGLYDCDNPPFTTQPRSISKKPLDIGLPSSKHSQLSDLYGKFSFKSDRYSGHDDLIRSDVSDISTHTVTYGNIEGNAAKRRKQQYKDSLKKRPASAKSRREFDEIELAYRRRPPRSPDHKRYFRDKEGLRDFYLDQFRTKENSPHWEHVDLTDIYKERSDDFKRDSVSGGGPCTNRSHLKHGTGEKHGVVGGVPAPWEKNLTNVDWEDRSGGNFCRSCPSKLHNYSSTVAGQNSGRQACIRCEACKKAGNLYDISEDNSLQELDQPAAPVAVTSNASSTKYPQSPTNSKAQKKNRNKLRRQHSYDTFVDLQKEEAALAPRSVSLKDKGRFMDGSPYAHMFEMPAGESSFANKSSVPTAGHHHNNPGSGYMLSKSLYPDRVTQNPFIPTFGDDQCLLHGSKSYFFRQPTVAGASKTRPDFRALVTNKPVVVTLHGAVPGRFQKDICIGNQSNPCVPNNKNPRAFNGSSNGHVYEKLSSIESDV
Outline: (§1)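 Rinsed three times 3 min in cold buffer with 1% BSA, dipped in cold water, air-dried, exposed to imaging plates; PSL per mm² in ROIs. Expressed as % control binding; at least triplicate slices from three rats.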

[2] = biological target: Glutamate receptor ionotropic, NMDA 2B (Rattus norvegicus) (UniProt Q00960); experiment: Binding affinity to NR2B receptor in rat hippocampus at 0.09 to 0.14 nM after 30 mins by autoradiography in presence of prazosin relative to control; assay type: tissue-based; conditions: tested as the 125I-labelled form; outline: as §1
[3] = biological target: Glutamate receptor ionotropic, NMDA 2B (Rattus norvegicus) (UniProt Q00960); experiment: Binding affinity to NR2B receptor in rat cerebellum at 0.09 to 0.14 nM after 30 mins by autoradiography in presence of prazosin relative to control; assay type: tissue-based; conditions: tested as the 125I-labelled form; outline: as §1
[4] = biological target: Glutamate receptor ionotropic, NMDA 2B (Rattus norvegicus) (UniProt Q00960); experiment: Binding affinity to NR2B receptor in rat cerebral cortex at 0.09 to 0.14 nM after 30 mins by autoradiography in presence of DTG relative to control; assay type: tissue-based; conditions: tested as the 125I-labelled form; outline: as §1
[5] = biological target: Glutamate receptor ionotropic, NMDA 2B (Rattus norvegicus) (UniProt Q00960); experiment: Binding affinity to NR2B receptor in rat hippocampus at 0.09 to 0.14 nM after 30 mins by autoradiography in presence of DTG relative to control; assay type: tissue-based; conditions: tested as the 125I-labelled form; outline: as §1
[6] = biological target: Glutamate receptor ionotropic, NMDA 2B (Rattus norvegicus) (UniProt Q00960); experiment: Binding affinity to NR2B receptor in rat cerebellum at 0.09 to 0.14 nM after 30 mins by autoradiography in presence of DTG relative to control; assay type: tissue-based; conditions: tested as the 125I-labelled form; outline: as §1
[7] = biological target: Glutamate receptor ionotropic, NMDA 2B (Rattus norvegicus, UniProt Q00960); experiment: Displacement of [3H]ifenprodil from NR2B receptor in rat cortical synaptic membranes; assay type: cell membranes, Membrane
Glutamate receptor ionotropic, NMDA 2B, sequence (Q00960 whole entry): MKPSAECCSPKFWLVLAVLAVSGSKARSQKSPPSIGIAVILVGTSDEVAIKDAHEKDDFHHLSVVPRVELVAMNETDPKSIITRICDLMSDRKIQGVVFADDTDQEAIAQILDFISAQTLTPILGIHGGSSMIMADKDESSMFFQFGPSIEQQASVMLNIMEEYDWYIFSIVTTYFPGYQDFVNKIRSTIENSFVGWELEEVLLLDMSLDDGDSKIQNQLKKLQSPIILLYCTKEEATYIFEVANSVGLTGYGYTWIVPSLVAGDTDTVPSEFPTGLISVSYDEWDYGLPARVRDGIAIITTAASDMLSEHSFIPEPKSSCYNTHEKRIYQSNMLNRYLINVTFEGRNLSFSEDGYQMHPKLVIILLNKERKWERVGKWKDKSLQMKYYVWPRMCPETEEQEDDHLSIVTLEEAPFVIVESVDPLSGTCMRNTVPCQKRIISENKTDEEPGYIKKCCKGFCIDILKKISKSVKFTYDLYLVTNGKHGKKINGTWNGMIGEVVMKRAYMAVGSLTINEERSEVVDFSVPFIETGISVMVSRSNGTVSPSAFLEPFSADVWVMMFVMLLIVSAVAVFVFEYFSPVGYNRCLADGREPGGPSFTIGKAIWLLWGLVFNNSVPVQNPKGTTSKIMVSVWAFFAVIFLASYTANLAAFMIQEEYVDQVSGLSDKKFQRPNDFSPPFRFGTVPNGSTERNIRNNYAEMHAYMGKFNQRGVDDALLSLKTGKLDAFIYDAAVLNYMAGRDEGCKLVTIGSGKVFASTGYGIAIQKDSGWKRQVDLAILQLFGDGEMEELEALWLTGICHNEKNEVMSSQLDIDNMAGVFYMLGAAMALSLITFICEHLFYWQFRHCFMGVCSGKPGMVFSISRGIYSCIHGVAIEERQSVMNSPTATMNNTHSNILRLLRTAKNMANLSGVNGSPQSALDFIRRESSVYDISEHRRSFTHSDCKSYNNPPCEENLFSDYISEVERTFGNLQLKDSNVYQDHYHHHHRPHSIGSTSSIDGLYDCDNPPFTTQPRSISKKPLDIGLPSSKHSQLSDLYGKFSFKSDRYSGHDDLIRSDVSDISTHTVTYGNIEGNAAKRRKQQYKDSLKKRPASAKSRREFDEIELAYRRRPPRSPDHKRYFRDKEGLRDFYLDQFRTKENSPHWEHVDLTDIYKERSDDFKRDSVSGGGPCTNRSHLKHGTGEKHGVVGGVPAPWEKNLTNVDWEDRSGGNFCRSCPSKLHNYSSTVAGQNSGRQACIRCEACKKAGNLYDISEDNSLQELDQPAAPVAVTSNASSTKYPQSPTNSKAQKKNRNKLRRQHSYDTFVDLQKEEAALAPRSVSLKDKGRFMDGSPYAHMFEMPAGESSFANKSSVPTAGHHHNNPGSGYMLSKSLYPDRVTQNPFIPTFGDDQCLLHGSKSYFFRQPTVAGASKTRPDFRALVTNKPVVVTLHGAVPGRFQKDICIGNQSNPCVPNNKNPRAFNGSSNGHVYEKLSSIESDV

[8] = Octanol-buffer partition coefficient, log D of the compound at pH 7.4; assay type: physicochemical
[9] = Lipophilicity, log P of the compound; assay type: physicochemical; conditions: octanol/water
[10] = biological target: Glutamate receptor ionotropic, NMDA 2B (Rattus norvegicus) (UniProt Q00960); experiment: Binding affinity to NR2B receptor in rat cerebral cortex at 0.09 to 0.14 nM after 30 mins by autoradiography in presence of Ro-256981 relative to control; assay type: tissue-based; conditions: tested as the 125I-labelled form; outline: as §1
[11] = biological target: Glutamate receptor ionotropic, NMDA 2B (Rattus norvegicus) (UniProt Q00960); experiment: Binding affinity to NR2B receptor in rat hippocampus at 0.09 to 0.14 nM after 30 mins by autoradiography in presence of Ro-256981 relative to control; assay type: tissue-based; conditions: tested as the 125I-labelled form; outline: as §1
[12] = biological target: Glutamate receptor ionotropic, NMDA 2B (Rattus norvegicus) (UniProt Q00960); experiment: Binding affinity to NR2B receptor in rat cerebellum at 0.09 to 0.14 nM after 30 mins by autoradiography in presence of Ro-256981 relative to control; assay type: tissue-based; conditions: tested as the 125I-labelled form; outline: as §1

Activity [1]: 92.8%
Activity [2]: 95.5%
Activity [3]: 97%
Activity [4]: 93%
Activity [5]: 108%
Activity [6]: 104%
Ki [7]: 5.75 nM
logD [8]: 3.54
logP [9]: 3.54
Activity [10]: 58.1%
Activity [11]: 59%
Activity [12]: 89.3%
SMILES: CS(=O)(=O)Nc1ccc2nc(CN3CCC(Cc4ccc(I)cc4)CC3)[nH]c2c1
